ChEMBL document CHEMBL1129349, “Antiretroviral agents as inhibitors of both human immunodeficiency virus type 1 integrase and protease” (J Med Chem, 1996)
pIC50: −log10 of the molar value.

Legend:
[1] = biological target: T1, Human immunodeficiency virus type 1 integrase (Human immunodeficiency virus 1, UniProt Q7ZJM1); experiment: (§1) Inhibitory activity against HIV-1 integrase
How it was run: (§2)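 Purified recombinant wild-type HIV-1 integrase, 200 nM final, preincubated with inhibitor for 30 min at 30 °C. Buffer: 25 mM MOPS pH 7.2, 7.5 mM MnCl2, 50 mM NaCl, 10% DMSO, 10% glycerol, BSA, DTT, 2-mercaptoethanol. Then 20 nM 5'-32P-labeled 21mer U5 duplex added for 60 min. Products run on denaturing 20% polyacrylamide gel and quantified by phosphorimager.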

[2] = biological target: T1, Human immunodeficiency virus type 1 integrase; experiment: as §1; how it was run: as §2; remark: listed apart in the source
[3] = biological target: T2, Human immunodeficiency virus type 1 protease (Human immunodeficiency virus 1, UniProt Q72874); experiment: Inhibitory activity against HIV-1 protease
CCRF-CEM [4] = experiment: Inhibitory activity against HIV-1 infected CEM cells.; assay type: functional, cell-based; conditions: Homo sapiens
DNA topoisomerase 1 = biological target: T3, DNA topoisomerase 1 (Homo sapiens, UniProt P11387); experiment: Inhibitory activity against topoisomerase I.
T3 sequence (P11387 whole entry): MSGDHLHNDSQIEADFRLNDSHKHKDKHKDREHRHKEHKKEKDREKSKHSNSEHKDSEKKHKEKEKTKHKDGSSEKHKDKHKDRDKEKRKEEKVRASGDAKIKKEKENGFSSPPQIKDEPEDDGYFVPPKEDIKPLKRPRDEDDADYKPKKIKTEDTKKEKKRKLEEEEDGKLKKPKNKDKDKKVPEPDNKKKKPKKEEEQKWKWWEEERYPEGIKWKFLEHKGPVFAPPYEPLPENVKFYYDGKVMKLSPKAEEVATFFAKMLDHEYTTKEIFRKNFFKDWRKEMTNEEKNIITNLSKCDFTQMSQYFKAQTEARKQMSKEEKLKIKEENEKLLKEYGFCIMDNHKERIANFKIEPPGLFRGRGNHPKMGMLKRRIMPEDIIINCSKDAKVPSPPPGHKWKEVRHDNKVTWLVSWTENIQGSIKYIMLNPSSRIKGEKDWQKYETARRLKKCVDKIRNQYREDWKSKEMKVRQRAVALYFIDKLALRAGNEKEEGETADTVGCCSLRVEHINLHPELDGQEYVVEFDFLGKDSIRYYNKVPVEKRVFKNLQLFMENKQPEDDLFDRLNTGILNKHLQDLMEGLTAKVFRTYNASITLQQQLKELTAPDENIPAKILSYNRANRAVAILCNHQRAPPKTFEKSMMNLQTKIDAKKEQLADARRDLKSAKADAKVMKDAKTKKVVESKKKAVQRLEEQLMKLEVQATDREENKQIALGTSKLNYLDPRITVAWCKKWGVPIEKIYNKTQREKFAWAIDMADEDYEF
How it was run: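 Eukaryotic topoisomerase I on a duplex oligonucleotide with a single strong cleavage site, 3'-end labeled with α-[32P]cordycepin. Scored both for induction of cleavable complexes and for blocking camptothecin-induced complexes. Stopped with 0.5% SDS, proteinase K 60 min at 50 °C, denaturing 16% PAGE.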

[5] = system: Simian immunodeficiency virus; experiment: Inhibitory activity against simian was measured immunodeficiency virus (SIV) using 3'-processing (3'-proc); assay type: functional
How it was run: (§3)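 Recombinant FIV or SIV integrase, 600 nM final, preincubated 30 min at 30 °C with inhibitor in Mn2+/MOPS pH 7.2 buffer with 10% DMSO. 20 nM 5'-32P-labeled 21mer duplex added and incubated 60 min. The 3'-processed 19mer was resolved on denaturing 20% polyacrylamide gel and quantified by phosphorimager.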

[6] = biological target: T4, Human immunodeficiency virus type 2 integrase (Human immunodeficiency virus 2, UniProt P89582); experiment: Inhibitory activity against HIV-2 Integrase was measured using 3'-processing (3'-proc) assay.
T4 sequence (P89582 whole entry): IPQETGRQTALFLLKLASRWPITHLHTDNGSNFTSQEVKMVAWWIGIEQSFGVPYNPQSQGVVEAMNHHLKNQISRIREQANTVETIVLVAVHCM
How it was run: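 HIV-2 integrase, 200 nM final, preincubated 30 min at 30 °C with inhibitor in Mn2+/MOPS pH 7.2 buffer containing 10% DMSO. 3'-processing started with 20 nM 5'-32P-labeled 21mer duplex substrate and run 60 min more. Denaturing 20% PAGE, phosphorimager quantitation of the 19mer product.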

[7] = biological target: T2, Human immunodeficiency virus type 1 protease; experiment: Inhibitory activity against HIV-1 Protease.
[8] = system: Feline immunodeficiency virus; experiment: Inhibitory activity against feline was measured immunodeficiency virus (FIV) using 3'-processing (3'-proc) assay..; assay type: functional; how it was run: as §3
CCRF-CEM [9] = experiment: Inhibitory activity against HIV-1 infected CEM cells; inactive; assay type: functional, cell-based, Homo sapiens

T1 sequence (Q7ZJM1 whole entry): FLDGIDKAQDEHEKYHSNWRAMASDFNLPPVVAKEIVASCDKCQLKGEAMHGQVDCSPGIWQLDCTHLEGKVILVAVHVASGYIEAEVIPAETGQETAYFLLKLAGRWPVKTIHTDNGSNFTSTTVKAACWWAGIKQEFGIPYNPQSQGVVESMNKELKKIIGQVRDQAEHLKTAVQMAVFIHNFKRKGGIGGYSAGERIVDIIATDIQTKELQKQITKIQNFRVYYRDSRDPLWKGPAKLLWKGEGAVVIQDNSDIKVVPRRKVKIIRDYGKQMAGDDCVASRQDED

For `O=C(c1ccc(Cl)cc1)c1c(O)c2ccccc2oc1=O`, the pIC50 [1] was under 4.00, the pIC50 [2] was under 4.00 and the pIC50 [3] was under 4.00.
With `O=c1oc2cccc(O)c2c(O)c1Cc1ccccc1` the pIC50 [1] was under 4.00, the pIC50 [2] was under 4.00 and the pIC50 [3] was under 4.00.
`COc1cc(C(C2=C(O)C(=O)c3ccccc3C2=O)C2=C(O)C(=O)c3ccccc3C2=O)cc(OC)c1OC` gave a pIC50 [1] of under 4.00 and a pIC50 [2] of under 4.00.
`O=C1C(=O)c2ccccc2C(O)=C1CCCC1CCC2CCCCC2C1` (configuration not stated) was tested, and the pIC50 [1] was under 4.00, the pIC50 [2] was under 4.00 and the pIC50 [3] was 5.07.
With `CC(C1=C(O)C(=O)c2ccccc2C1=O)C1=C(O)C(=O)c2ccccc2C1=O` the pIC50 [1] was under 4.00 and the pIC50 [2] was under 4.00.
`Cc1ccc(S(=O)(=O)N/N=C(/CCN2CCCC2)CC(c2ccccc2)c2c(O)oc3ccccc3c2=O)cc1` (configuration not stated) gave a pIC50 [1] of under 4.00, a pIC50 [2] of under 4.00 and a pIC50 [3] of under 4.00.
With `O=C(c1cccc([N+](=O)[O-])c1)c1c(O)oc2ccccc2c1=O` the pIC50 [1] was under 4.00, the pIC50 [2] was under 4.00 and the pIC50 [3] was under 4.00.
`O=C(SCc1c(O)c2ccccc2oc1=O)c1ccccc1` gave a pIC50 [1] of under 4.00, a pIC50 [2] of under 4.00 and a pIC50 [3] of under 4.00.
`O=C1Oc2ccccc2C(O)C1Cc1c(O)oc2ccccc2c1=O` (configuration not stated) showed a pIC50 [1] of under 4.00, a pIC50 [2] of under 4.00 and a pIC50 [3] of under 4.00.
`O=c1oc2c(-c3ccccc3)cccc2c(O)c1-c1ccccc1` showed a pIC50 [1] of under 4.00, a pIC50 [2] of under 4.00 and a pIC50 [3] of 4.89.
In the case of `COc1cc(C(C2=C(O)C(=O)c3ccccc3C2=O)C2=C(O)C(=O)c3ccccc3C2=O)cc(Br)c1O`, the pIC50 [1] was 4.49 and the pIC50 [2] was 4.70.
`CC(=O)Nc1ccc(C(C2=C(O)C(=O)c3ccccc3C2=O)C2=C(O)C(=O)c3ccccc3C2=O)cc1` showed a pIC50 [1] of 4.07 and a pIC50 [2] of 4.11.
Compound `CCOC(=O)C(c1c(O)c2ccccc2oc1=O)c1c(O)c2ccccc2oc1=O` [ETHYL BISCOUMACETATE] has a pIC50 [1] of under 4.00, a pIC50 [2] of under 4.00 and a pIC50 [3] of under 4.00.
Work on `O=C1C(O)=C(C(C2=C(O)C(=O)c3ccccc3C2=O)c2ccc(Cl)cc2)C(=O)c2ccccc21` yielded a pIC50 [1] of under 4.00 and a pIC50 [2] of under 4.00.
With `O=C1C(O)=C(C(C#Cc2ccccc2)C2=C(O)C(=O)c3ccccc3C2=O)C(=O)c2ccccc21` the pIC50 [1] was under 4.00 and the pIC50 [2] was 4.14.
Compound `CC(=O)c1cccc(NC(=O)C(=O)c2c(O)oc3ccccc3c2=O)c1` has a pIC50 [1] of under 4.00, a pIC50 [2] of under 4.00 and a pIC50 [3] of under 4.00.
In the case of `CCCCCCc1cc2c(cc1O)OC(=O)C(C(c1ccccc1)c1c(O)oc3cc(O)c(CCCCCC)cc3c1=O)C2O` (configuration not stated), the pIC50 [1] was 4.98, the pIC50 [2] was 4.92 and the pIC50 [3] was 6.49.
`O=C1C(O)=C(C(C2=C(O)C(=O)c3ccccc3C2=O)c2ccc(Cl)cc2Cl)C(=O)c2ccccc21` showed a pIC50 [1] of 4.43, a pIC50 [2] of 4.40 and a pIC50 [3] of 4.62.
In the case of `CN(C)c1ccc(C(C2=C(O)C(=O)c3ccccc3C2=O)C2=C(O)C(=O)c3ccccc3C2=O)cc1`, the pIC50 [1] was under 4.00 and the pIC50 [2] was under 4.00.
`O=c1oc2ccccc2c(O)c1-c1ccccc1` was tested, and the pIC50 [1] was under 4.00, the pIC50 [2] was under 4.00 and the pIC50 [3] was 4.49.
For `CCOC(=O)C(C1=C(O)C(=O)c2ccccc2C1=O)C1=C(O)C(=O)c2ccccc2C1=O`, the pIC50 [1] was 4.04 and the pIC50 [2] was 4.22.
With `COc1ccc2c(O)c(S(=O)(=O)c3ccc(Cl)cc3)c(=O)oc2c1` the pIC50 [1] was under 4.00, the pIC50 [2] was under 4.00 and the pIC50 [3] was under 4.00.
Work on `COc1ccc2c(O)c(S(=O)(=O)c3ccc(C)cc3)c(=O)oc2c1` yielded a pIC50 [1] of under 4.00, a pIC50 [2] of under 4.00 and a pIC50 [3] of under 4.00.
Compound `O=C1Oc2ccccc2C(O)C1Sc1c(O)oc2ccccc2c1=O` (configuration not stated) has a pIC50 [1] of 4.10, a pIC50 [2] of 4.00 and a pIC50 [3] of 4.68.
`O=c1c(C(c2ccc(C(c3c(O)oc4ccccc4c3=O)c3c(O)oc4ccccc4c3=O)cc2)c2c(O)oc3ccccc3c2=O)c(O)oc2ccccc12` was tested, and the pIC50 (CCRF-CEM [4]) was 4.94, the pIC50 (DNA topoisomerase 1) was 5.00 and the pIC50 [5] was 5.64. It also gave a pIC50 [1] of 5.82, a pIC50 [6] of 6.00 and a pIC50 [7] of 5.77. It also gave a pIC50 [8] of 5.66 and a pIC50 [2] of 6.10.
`O=C1C(O)=C(C(CCc2ccccc2)C2=C(O)C(=O)c3ccccc3C2=O)C(=O)c2ccccc21` showed a pIC50 [1] of 4.08 and a pIC50 [2] of 4.05.
With `CC(C)c1cccc(C(C)C)c1NC(=O)C(=O)CC(=O)CC(c1ccccc1)c1c(O)oc2ccccc2c1=O` (configuration not stated) the pIC50 [1] was under 4.00, the pIC50 [2] was under 4.00 and the pIC50 [3] was 4.51.
For `O=C1C(=O)c2ccccc2C(O)=C1Cc1ccc(Cl)cc1`, the pIC50 [1] was 4.04, the pIC50 [2] was 4.25 and the pIC50 [3] was 5.52.
`CCOc1ccc(C(C2=C(O)C(=O)c3ccccc3C2=O)C2=C(O)C(=O)c3ccccc3C2=O)cc1OC` showed a pIC50 [1] of under 4.00 and a pIC50 [2] of under 4.00.
`O=c1c(C(c2ccc3c(c2)OCO3)c2c(O)oc3ccccc3c2=O)c(O)oc2ccccc12` gave a pIC50 [1] of 4.33, a pIC50 [2] of 4.74 and a pIC50 [3] of 4.52.
Compound `O=C1C(=O)c2ccccc2C(O)=C1CSc1ccc(Cl)cc1` has a pIC50 [1] of under 4.00, a pIC50 [2] of under 4.00 and a pIC50 [3] of 4.30.
Compound `O=C1C(O)=C(C(C2=C(O)C(=O)c3ccccc3C2=O)c2ccccc2)C(=O)c2ccccc21` has a pIC50 [1] of 4.17 and a pIC50 [2] of 4.32.
Work on `CCCCCCC/N=C1/C(=O)c2ccccc2C(O)=C1O` yielded a pIC50 [1] of under 4.00, a pIC50 [2] of under 4.00 and a pIC50 [3] of 4.48.
`O=C1C(=O)c2ccccc2C(O)=C1Sc1ccccc1` showed a pIC50 [1] of under 4.00, a pIC50 [2] of under 4.00 and a pIC50 [3] of under 4.00.
In the case of `O=C1C(O)=C(C(C2=C(O)C(=O)c3ccccc3C2=O)c2ccc(C(C3=C(O)C(=O)c4ccccc4C3=O)C3=C(O)C(=O)c4ccccc4C3=O)cc2)C(=O)c2ccccc21`, the pIC50 (DNA topoisomerase 1) was 4.22, the pIC50 [1] was 5.12 and the pIC50 [7] was 6.12. The pIC50 [2] was 5.57 and the IC50 (CCRF-CEM [9]) was “Not Active”.
Work on `O=C1C(O)=C(C(C2=C(O)C(=O)c3ccccc3C2=O)c2ccc(Cl)c(Cl)c2)C(=O)c2ccccc21` yielded a pIC50 [1] of 4.05 and a pIC50 [2] of 4.28.
`O=C(NC1=C(Cl)C(=O)c2ccccc2C1=O)C(=O)c1c(O)c2ccccc2oc1=O` gave a pIC50 [1] of under 4.00, a pIC50 [2] of under 4.00 and a pIC50 [3] of under 4.00.
`O=C1C=C(O)C(=O)c2ccccc21` [LAWSONE] gave a pIC50 [3] of under 4.00.
